Experimental findings from ChEMBL document CHEMBL3352439, “γ-Butyrolactone, cytochalasin, cyclic carbonate, eutypinic acid, and phenalenone derivatives from the soil fungus Aspergillus sp. PSU-RSPG185” (J Nat Prod, 2014) are described below.

Experiment [1] deals with KB. Description: Cytotoxicity against human KB cells by colorimetric method. The class given is functional, cell-based. In a few lines:
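KB cells assayed by the method of O'Brien and coworkers; ellipticine as reference compound; IC50 derived.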

Experiment [2] concerns Plasmodium falciparum. Description: Antimalarial activity against multidrug-resistant Plasmodium falciparum K1 assessed as [3H]-hypoxanthine incorporation 24 to 42 hrs by scintillation counting analysis. Type of experiment: functional, organism-based. The essentials:
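Microculture radioisotope technique against multidrug-resistant K1 parasites; dihydroartemisinin as reference drug.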

For experiment [3], the system named is Mycobacterium tuberculosis. Description: Antimicrobial activity against Mycobacterium tuberculosis H37Ra assessed as growth inhibition by green fluorescent protein-based fluorescent detection. Type of experiment: functional, organism-based. The essentials:
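Growth inhibition read by GFP-based fluorescence; isoniazid as reference drug; result reported as MIC.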

Experiment [4] deals with Vero. Description: Cytotoxicity against african green monkey Vero cells by colorimetric method. The class given is cell-based. Particulars: Chlorocebus sabaeus. In a few lines:
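Vero cells assayed by a colorimetric method; ellipticine as reference compound; IC50 derived.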

Calls of active or inactive are those of the source. The calls are words filed in the database; no cut-off is given here.

As for `CO[C@@]1(C/C=C(\C)CC/C=C(\C)CC[C@@H](O)C(C)(C)O)C(=O)c2c(O)cc(C)c3c(O)c(C)c(O)c(c23)C1=O`, the results for the IC50 in experiment [1] and in experiment [4] were 48.4 µM and 34.2 µM, respectively. In addition, the outcome in experiment [2] and in experiment [3] was inactive.

Turning to `C=C(C)C#Cc1cc(C(=O)O)ccc1O`, the inhibition result in experiment [1] was “inactive”. The result in experiment [2] and in experiment [3] was inactive.

In the case of `COc1c(O)c2c3c(c(O)cc(C)c3c1O)C(=O)[C@](C)(C/C=C(\C)CC/C=C(\C)CC[C@@H](O)C(C)(C)O)C2=O`, in experiment [1], the inhibition entry is “inactive”. Besides, the outcome in experiment [2] and in experiment [3] was inactive.

For `CC1=C[C@@H]2[C@H]3[C@H]([C@H](O)C(=O)[C@]24C(=O)N[C@@H](CC(C)C)[C@@H]4[C@@H]1C)[C@@H](O)CCC[C@]3(C)O`, the inhibition entry in experiment [1] is “inactive”. Also, the outcome in experiment [2] and in experiment [3] was inactive.

The term IC50 denotes the concentration at which inhibition is half-maximal.
